Assay results reported in ChEMBL document CHEMBL3132745, “Synthesis and Antimicrobial Activities of His(2-aryl)-Arg and Trp-His(2-aryl) Classes of Dipeptidomimetics” (Medchemcomm, 2014).
Values after ≈ are worked out from the molar mass of the structure shown. Active and inactive are the calls of the source. How the calls were made is not given here. Residues, ends and D or L forms follow the SMILES beside them. *: point of attachment. NHBn = c1ccc(CN*)cc1

Experiments:
LLC-PK1 = assay: Cytotoxicity against pig LLC-PK1 cells assessed as cell viability after 48 hrs by neutral red uptake assay; format: cell-based, Sus scrofa; conditions: llc-pk1, 48 h
How it was run: (§1)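 Neutral red uptake assay on human cancer lines (SK-MEL, KB, BT-549, SK-OV-3) and noncancerous mammalian cells (VERO, LLC-PK1). Highest tested concentration was 10 µg/mL.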

Vero = assay: Cytotoxicity against african green monkey Vero cells assessed as cell viability after 48 hrs by neutral red uptake assay; format: cell-based; conditions: chlorocebus sabaeus; how it was run: as §1
SK-OV-3 = assay: Cytotoxicity against human SKOV3 cells assessed as cell viability after 48 hrs by neutral red uptake assay; format: cell-based; conditions: sk-ov-3, 48 h; how it was run: as §1
KB = assay: Cytotoxicity against human KB cells assessed as cell viability after 48 hrs by neutral red uptake assay; format: cell-based; how it was run: as §1
BT-549 = assay: Cytotoxicity against human BT549 cells assessed as cell viability after 48 hrs by neutral red uptake assay; format: cell-based; conditions: bt-549, 48 h; how it was run: as §1
SK-MEL = assay: Cytotoxicity against human SK-MEL cells assessed as cell viability after 48 hrs by neutral red uptake assay; format: cell-based; how it was run: as §1
Escherichia coli = assay: Antibacterial activity against Escherichia coli ATCC 35218 assessed as growth inhibition after 16-20 hrs by CLSI method; format: functional, organism-based
Aspergillus fumigatus = assay: Antifungal activity against Aspergillus fumigatus assessed as growth inhibition; format: functional, organism-based
Pichia kudriavzevii = assay: Antifungal activity against Candida krusei assessed as growth inhibition; format: functional, organism-based
Nakaseomyces glabratus = assay: Antifungal activity against Candida glabrata assessed as growth inhibition; format: functional, organism-based
Candida albicans = assay: Antifungal activity against Candida albicans assessed as growth inhibition; format: functional, organism-based
Cryptococcus neoformans = assay: Antifungal activity against Cryptococcus neoformans ATCC 90113 assessed as growth inhibition after 70-74 hrs by CLSI method; format: functional, organism-based
[1] = Cryptococcus neoformans, ATCC 90113
[2] = Cryptococcus neoformans, ATCC 90113, read-out: IC50

Row | SMILES | MIC (Cryptococcus neoformans) | MIC (Cryptococcus neoformans; [1]) | Activity (LLC-PK1) | Activity (Vero) | Activity (SK-OV-3) | Activity (KB) | Activity (BT-549) | Activity (SK-MEL) | growth inhibition (GI) (Escherichia coli) | growth inhibition (GI) (Aspergillus fumigatus) | growth inhibition (GI) (Pichia kudriavzevii) | growth inhibition (GI) (Nakaseomyces glabratus) | growth inhibition (GI) (Candida albicans) | IC50 (Cryptococcus neoformans) | MFC (Cryptococcus neoformans) | IC50 (Cryptococcus neoformans; [2]) | MFC (Cryptococcus neoformans; [1])
1 | COC(=O)[C@H](Cc1c[nH]c(-c2ccc(C)cc2)n1)NC(=O)[C@@H](N)Cc1c[nH]c2ccccc12 | inactive | – | > 10 µg/mL | > 10 µg/mL | > 10 µg/mL | > 10 µg/mL | > 10 µg/mL | > 10 µg/mL | inactive | inactive | inactive | inactive | inactive | – | inactive | 11.9 µg/mL (≈ 26.7 µM) | –
2 | COC(=O)[C@H](Cc1c[nH]c(-c2cccc3ccccc23)n1)NC(=O)[C@H](Cc1c[nH]c2ccccc12)NC(=O)OC(C)(C)C | inactive | – | > 10 µg/mL | > 10 µg/mL | > 10 µg/mL | > 10 µg/mL | > 10 µg/mL | > 10 µg/mL | inactive | inactive | inactive | inactive | inactive | Not Active | inactive | – | –
3 | COC(=O)[C@H](Cc1c[nH]c(-c2ccc(OC)cc2)n1)NC(=O)[C@H](Cc1c[nH]c2ccccc12)NC(=O)OC(C)(C)C | inactive | – | > 10 µg/mL | > 10 µg/mL | > 10 µg/mL | > 10 µg/mL | > 10 µg/mL | > 10 µg/mL | inactive | inactive | inactive | inactive | inactive | Not Active | inactive | – | –
4 | COc1ccc(-c2nc(C[C@H](NC(=O)[C@H](Cc3c[nH]c4ccccc34)NC(=O)OC(C)(C)C)C(=O)NCc3ccccc3)c[nH]2)cc1 | inactive | – | > 10 µg/mL | > 10 µg/mL | > 10 µg/mL | > 10 µg/mL | > 10 µg/mL | > 10 µg/mL | inactive | inactive | inactive | inactive | inactive | Not Active | inactive | – | –
5 | CC(C)(C)OC(=O)N[C@@H](Cc1c[nH]c2ccccc12)C(=O)N[C@@H](Cc1c[nH]c(-c2ccccc2)n1)C(=O)NCc1ccccc1 | inactive | – | > 10 µg/mL | > 10 µg/mL | > 10 µg/mL | > 10 µg/mL | > 10 µg/mL | > 10 µg/mL | inactive | inactive | inactive | inactive | inactive | Not Active | inactive | – | –
6 | COC(=O)[C@H](Cc1c[nH]c(-c2ccc(C)cc2)n1)NC(=O)[C@H](Cc1c[nH]c2ccccc12)NC(=O)OC(C)(C)C | inactive | – | > 10 µg/mL | > 10 µg/mL | > 10 µg/mL | > 10 µg/mL | > 10 µg/mL | > 10 µg/mL | inactive | inactive | inactive | inactive | inactive | Not Active | inactive | – | –
7 | CC(C)(C)OC(=O)N[C@@H](Cc1c[nH]c2ccccc12)C(=O)N[C@@H](Cc1c[nH]c(-c2ccc(-c3ccccc3)cc2)n1)C(=O)NCc1ccccc1 | inactive | – | > 10 µg/mL | > 10 µg/mL | > 10 µg/mL | > 10 µg/mL | > 10 µg/mL | > 10 µg/mL | inactive | inactive | inactive | inactive | inactive | Not Active | inactive | – | –
8 | C[C@@H]1[C@H](O)[C@@H](C)/C=C/C=C/C=C/C=C/C=C/C=C/C=C/[C@H](O[C@@H]2O[C@H](C)[C@@H](O)[C@H](N)[C@@H]2O)C[C@@H]2O[C@](O)(C[C@@H](O)C[C@@H](O)[C@H](O)CC[C@@H](O)C[C@@H](O)CC(=O)O[C@H]1C)C[C@H](O)[C@H]2C(=O)O [AMPHOTERICIN B] | – | 1.25 µg/mL (≈ 1.35 µM) | – | – | – | – | – | – | – | – | – | – | – | – | – | 0.69 µg/mL (≈ 0.747 µM) | 1.25 µg/mL (≈ 1.35 µM)

Continued, in another order:

Row | MIC (Cryptococcus neoformans) | MIC (Cryptococcus neoformans; [1]) | SMILES | Activity (LLC-PK1) | Activity (Vero) | Activity (SK-OV-3) | Activity (KB) | Activity (BT-549) | Activity (SK-MEL) | growth inhibition (GI) (Escherichia coli) | growth inhibition (GI) (Aspergillus fumigatus) | growth inhibition (GI) (Pichia kudriavzevii) | growth inhibition (GI) (Nakaseomyces glabratus) | growth inhibition (GI) (Candida albicans) | IC50 (Cryptococcus neoformans) | MFC (Cryptococcus neoformans) | IC50 (Cryptococcus neoformans; [2]) | MFC (Cryptococcus neoformans; [1])
9 | inactive | – | N[C@@H](Cc1c[nH]c2ccccc12)C(=O)N[C@@H](Cc1c[nH]cn1)C(=O)NCc1ccccc1 (H-Trp-His-NHBn) | > 10 µg/mL | > 10 µg/mL | > 10 µg/mL | > 10 µg/mL | > 10 µg/mL | > 10 µg/mL | inactive | inactive | inactive | inactive | inactive | Not Active | inactive | – | –
10 | inactive | – | N=C(N)NCCC[C@H](NC(=O)[C@@H](N)Cc1c[nH]cn1)C(=O)NCc1ccccc1 (H-His-Arg-NHBn) | > 10 µg/mL | > 10 µg/mL | > 10 µg/mL | > 10 µg/mL | > 10 µg/mL | > 10 µg/mL | inactive | inactive | inactive | inactive | inactive | Not Active | inactive | – | –
11 | – | 10 µg/mL (≈ 18.6 µM) | COc1ccc(-c2nc(C[C@H](NC(=O)[C@@H](N)Cc3c[nH]c4ccccc34)C(=O)NCc3ccccc3)c[nH]2)cc1 | > 10 µg/mL | > 10 µg/mL | > 10 µg/mL | > 10 µg/mL | > 10 µg/mL | > 10 µg/mL | inactive | inactive | inactive | inactive | inactive | – | inactive | 10.8 µg/mL (≈ 20.2 µM) | –
12 | inactive | – | COC(=O)[C@H](CCCNC(=N)N)NC(=O)[C@H](Cc1c[nH]c(-c2ccc(C(C)(C)C)cc2)n1)NC(=O)OC(C)(C)C | > 10 µg/mL | > 10 µg/mL | > 10 µg/mL | > 10 µg/mL | > 10 µg/mL | > 10 µg/mL | inactive | inactive | inactive | inactive | inactive | Not Active | inactive | – | –
13 | inactive | – | COC(=O)[C@H](CCCNC(=N)N)NC(=O)[C@@H](N)Cc1c[nH]c(-c2ccccc2)n1 | > 10 µg/mL | > 10 µg/mL | > 10 µg/mL | > 10 µg/mL | > 10 µg/mL | > 10 µg/mL | inactive | inactive | inactive | inactive | inactive | – | inactive | 10.6 µg/mL (≈ 26.3 µM) | –
14 | inactive | – | COC(=O)[C@H](CCCNC(=N)N)NC(=O)[C@@H](N)Cc1c[nH]c(-c2ccc(OC)cc2)n1 | > 10 µg/mL | > 10 µg/mL | > 10 µg/mL | > 10 µg/mL | > 10 µg/mL | > 10 µg/mL | inactive | inactive | inactive | inactive | inactive | Not Active | inactive | – | –
15 | inactive | – | COC(=O)[C@H](CCCNC(=N)N)NC(=O)[C@@H](N)Cc1c[nH]c(-c2ccc(C)cc2)n1 | > 10 µg/mL | > 10 µg/mL | > 10 µg/mL | > 10 µg/mL | > 10 µg/mL | > 10 µg/mL | inactive | inactive | inactive | inactive | inactive | Not Active | inactive | – | –
